Only some compounds are listed: those with a hit (about 1.8% of all), similar ones and a draw of the others.
EBI2 antag = antagonists of human EBI2 receptor | P32249 | EBI2 beta-arrestin recruitment, luminescence, 7a,25-OHC stimulated | inhibition, % at 5 µM | actives 0.81% (n = 360,000) | AID 651636; in the data active means inhibition above about 38%;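 further: enzyme fragment complementation signal reports receptor beta-arrestin coupling in cells; 0% = agonist plus DMSO wells and 100% = wells without agonist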
CXCR6 block = CXCR6 (human) receptor inhibition | CHO-K1 PathHunter CXCR6 beta-arrestin, luminescence | inhibition, % at 20 µM | O00574 | actives 0.36% (n = 360,000); in the data active means inhibition above about 34%, passing the limit was not always enough;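 further: antagonist mode with CXCL16 agonist at 10 nM final; 0% = 10 nM CXCL16 with DMSO and 100% = unstimulated wells without agonist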
Beta2AR agonist = agonists of human beta-2 adrenergic receptor inducing internalization | Am2.2-beta2AR cells, FAP receptor internalization, flow cytometry | response, % (test concentration not listed) | actives 0.43% (n = 340,000);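 active means response above a set limit, near 3 SD of response in nonfluorescent compounds, cut at about 42% in these data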
Target sequence (P07550 whole entry, looked up): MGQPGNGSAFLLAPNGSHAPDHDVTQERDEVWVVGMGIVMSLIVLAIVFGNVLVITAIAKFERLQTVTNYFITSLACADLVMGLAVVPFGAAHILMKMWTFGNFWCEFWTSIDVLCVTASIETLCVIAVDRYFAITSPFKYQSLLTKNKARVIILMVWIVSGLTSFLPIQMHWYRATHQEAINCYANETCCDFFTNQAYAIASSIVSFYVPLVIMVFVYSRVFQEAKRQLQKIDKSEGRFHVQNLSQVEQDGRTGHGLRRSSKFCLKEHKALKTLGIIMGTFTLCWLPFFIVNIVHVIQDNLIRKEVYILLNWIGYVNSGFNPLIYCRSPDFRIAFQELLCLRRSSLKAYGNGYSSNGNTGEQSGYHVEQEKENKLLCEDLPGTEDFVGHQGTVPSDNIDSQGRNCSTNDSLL
CCR6 antagonist = blocks CCL20-driven beta-arrestin recruitment at human CCR6; CHO-K1 CCR6 PathHunter beta-arrestin, luminescence, CCL20-stimulated; AID 493098; inhibition, % at 20 µM; P51684; actives 0.49% (n = 340,000);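 active means compounds whose inhibition of the agonist-driven luminescence signal at 20 µM reaches about 50%, limit read from the data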;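 further: cells stimulated with CCL20 at 14 nM final; plate controls were DMSO with CCL20 for no effect and DMSO without agonist for full effect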
APJ antag = blocks the human apelin receptor APJ | actives 0.32% (n = 330,000) | CHO-K1 APJ beta-arrestin complementation, luminescence | inhibition, % at 20 µM;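 active means inhibition above about 40% at 20 µM, limit read from the data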;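 further: cells challenged with 10 nM apelin-13 agonist together with compound; plate controls were apelin-13 plus DMSO wells for no effect and DMSO wells lacking apelin-13 for full effect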
APJ agonist = APJ receptor agonism | P35414 | CHO-K1 APJ PathHunter beta-arrestin, luminescence; 0% DMSO wells, 100% apelin | actives 0.11% (n = 330,000) | activation, % at 20 µM;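 active means activation more than six SD over the plate average, tested at 20 µM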;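 further: 0% = DMSO alone and 100% = apelin-13 at 10 nM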
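Assay system: CHO-K1 APJ beta-arrestin complementation cell line / Compound: single test compound dose, 20 µM final, 1% DMSO / Times: overnight seeding, 90 min compound at 25 °C, 1 h detection / Technique: beta-gal luminescence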
EBI2 antag conf = confirmation of human EBI2 receptor antagonists; shares compounds with EBI2 antag; EBI2 beta-arrestin luminescence, 7a,25-OHC antagonism; inhibition, % at 5 µM; actives 29% (n = 2,400);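 active means inhibition of at least 50%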
EBI2 ag = counter-screen for EBI2 antagonists: EBI2 agonist activity | EBI2-expressing cells, agonist mode, luminescence, 60 min; 0% vehicle, 100% 7α,25-dihydroxycholesterol control | 2,400 tested, under 10 active | activation, % at 5 µM | shares compounds with EBI2 antag;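 active means activation of at least 50%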
bGal cs = beta-galactosidase inhibition counter-screen. purified beta-galactosidase, luminescent Galacton Star, 15 min. actives 1% (n = 2,400). inhibition, % at 5 µM. shares compounds with EBI2 antag. AID 652176;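 active means replicate-average signal at least 3 plate SD below neutral wells, shown as high inhibition, flagging enzyme-inhibiting false positives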;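 further: 0% = DMSO wells with enzyme and 100% = wells lacking enzyme; higher means stronger loss of beta-gal luminescence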
Starred values were filed as active, the others as inactive; · = no result given.

SMILES	EBI2 antag	CXCR6 block	Beta2AR agonist	CCR6 antagonist	APJ antag	APJ agonist	EBI2 antag conf	EBI2 ag	bGal cs
CCOC(=O)C1CN(S(=O)(=O)c2ccccc2)CCN1S(=O)(=O)c1ccccc1 (centres undefined)	5.7	-0.6	10.0	2.2	-2.3	0.2	·	·	·
O=C(c1ccc2ncsc2c1)N1CCN(c2ccccc2Cl)CC1	73.9*	0.0	6.6	-2.6	-2.0	-0.6	53.9*	0.7	1.1
O=C1NC[C@@H](CCCCN2C[C@H](Cc3ccc(O)cc3)N(CCc3ccccc3)C(=O)C2=O)N(CCc2ccc(O)cc2)C1=O	-4.4	-0.4	·	·	·	·	·	·	·
O=S(=O)(c1ccccc1)N1CCN(CC(O)COc2ccc3c(c2)CCC3)CC1 (centres undefined)	83.0*	-0.9	2.1	-2.4	10.3	0.6	69.2*	1.9	-4.3
CC(C)(C)c1nnc(N/N=C/c2ccccc2)n(N)c1=O	76.8*	-2.0	-0.5	12.4	2.3	1.2	48.2	2.1	8.5
COc1ccc(C(=O)N2CCN(c3nc(C4CC4)nc4sc(C)c(C)c34)CC2)cc1	49.1*	6.3	-3.5	8.9	-1.0	-1.7	18.8	0.2	1.4
CCOc1ccc(C2=CC(=O)C[C@H](c3ccc(OC)cc3)C2)cc1	76.6*	-3.9	-1.3	2.5	-5.3	-1.1	48.2	-0.8	-6.6
CSc1ccccc1C(=O)N1CCN(c2ccc(F)cc2)CC1	1.6	-4.0	1.0	10.2	-4.4	-1.1	·	·	·
O=C(NCC(c1ccco1)N1CCN(c2ccccc2F)CC1)c1ccc2c(c1)OCO2 (centres undefined)	3.2	-4.1	-4.0	4.7	-25.6	6.0	·	·	·
COc1ccc(C(=O)N2CCN(S(=O)(=O)c3ccc4c(c3)OCCO4)CC2)cc1OC	4.1	0.2	-3.4	12.4	0.3	-3.3	·	·	·
NC(c1csc(Nc2cc(NCCCO)ncn2)n1)c1ccccc1Cl (centres undefined)	-4.0	0.5	·	·	·	·	·	·	·
CC(C)Cn1c(N)c(C(=O)COC(=O)c2ccc(Br)cc2)c(=O)n(C)c1=O	0.7	-5.9	4.0	4.6	-12.7	-2.0	·	·	·
CC1(C(=O)NCc2ccc(Cl)cc2)CCN1C(=O)Cc1ccc(Cl)cc1Cl (centres undefined)	2.9	2.9	·	·	·	·	·	·	·
CCCn1c(N)c(C(=O)CSc2nnc(C3CC3)n2Cc2ccccc2)c(=O)n(C)c1=O	-5.0	3.3	3.9	2.7	-7.7	0.4	·	·	·
Cc1ccc(S(=O)(=O)NC(Cc2ccccc2)C(=O)NN)cc1 (centres undefined)	-14.2	-0.9	0.8	-7.3	-3.2	-3.6	·	·	·
Cc1cc(C)nc(NC(=O)/C=C/c2ccccc2Cl)n1	-3.9	-7.2	-7.5	4.3	8.5	-4.8	·	·	·
COc1ccc(C(=O)N/C(N)=N/c2nc3ccccc3o2)cc1	9.9	-8.7	-14.5	-8.1	5.9	-0.6	·	·	·
O=C(c1ccccc1)N1CCN(C(=O)c2ccc(OC(F)(F)F)cc2)CC1	52.7*	0.7	1.2	-0.2	0.9	0.1	28.0	1.7	11.3
Cc1ccc(CCNC(=O)C23CN(Cc4ccccc4)CC2C(c2ccc([N+](=O)[O-])cc2)=NO3)cc1 (centres undefined)	65.1*	0.7	-5.7	1.9	-17.0	7.8	43.0	-1.3	-0.8
CN1CCN(C(=O)CSc2ccc(Cl)cc2)CC1	46.7*	7.8	-4.4	-10.9	-42.2	1.1	19.9	-0.9	-18.7
Clc1ccc(-c2nnc(CCc3ccccc3)o2)c(Cl)c1	55.4*	-0.9	-1.7	21.1	-11.2	-7.0	41.3	1.4	1.2
COc1ccc(C(=O)N2CCC(O)(c3ccc(Cl)cc3)CC2)cc1OC	51.7*	-1.7	-0.7	2.9	-14.8	2.7	44.3	1.8	0.5
OCCOCCN1CCN(C2=Nc3ccccc3Sc3ccccc32)CC1	-1.5	-2.2	5.0	10.5	14.3	-4.7	·	·	·
CCN(CC)CCCNC(=O)CNC(=O)c1nn(-c2ccc(OC)cc2OC)c(=O)c2ccccc12	4.9	1.0	·	·	·	·	·	·	·
CCc1nc(N)nc(N)c1-c1ccc(N(C)Cc2ccccc2)c([N+](=O)[O-])c1	1.6	23.5	8.0	7.4	·	·	·	·	·
SMILES	EBI2 antag	CXCR6 block	Beta2AR agonist	CCR6 antagonist	APJ antag	APJ agonist	EBI2 antag conf	EBI2 ag	bGal cs
CCOC(=O)C1CN(S(=O)(=O)c2ccc(C)cc2)CCN1S(=O)(=O)c1ccc(C)cc1 (centres undefined)	44.5*	-3.3	4.3	13.3	-6.8	3.1	7.6	-1.1	-13.0
COc1ccc(OC)c(NC(=O)CN(c2ccc(C)cc2)S(=O)(=O)c2c(C)noc2C)c1	48.2*	0.5	1.6	18.6	10.9	-2.8	14.8	-1.1	-9.2
CN1CCCN(S(=O)(=O)c2cccc(C(F)(F)F)c2)c2nc3ccccc3nc21	19.4	-9.7	4.5	-1.0	-2.2	-2.4	·	·	·
CC(C)(C)NC(=O)C(c1ccc(-c2ccccc2)cc1)N(C[C@H]1CC[C@@H]([C@@H]2CC[C@H](CO)O2)O1)C(=O)c1ccc(C(C)(C)C)cc1 (some centres undefined)	13.2	23.3	0.3	27.1	·	·	·	·	·
CC(C)CC(=O)N1CCN(C(=O)c2ccc(-c3ccccc3)cc2)CC1	73.6*	-17.9	-6.8	-4.7	16.3	0.0	24.7	0.1	7.2
CN(C)c1ccc(CC(=O)N2CCCC(c3cc(C(=O)Nc4ccc5c(c4)OCO5)no3)C2)cc1 (centres undefined)	2.6	2.2	·	·	·	·	·	·	·
CC(=O)c1ccc(OCCCC(=O)OCC(=O)Nc2ccc3[nH]c(=O)[nH]c3c2)cc1	-14.1	-0.4	9.6	2.8	6.0	0.1	·	·	·
NC(=O)CC(NSc1ccccc1[N+](=O)[O-])C(=O)O (centres undefined)	-0.6	-1.6	-6.1	4.6	9.5	-1.8	·	·	·
O=C(Nc1nc(-c2cccs2)cs1)c1ccc(S(=O)(=O)N2CCCCC2)cc1	42.0*	3.8	4.3	20.2	14.9	-6.3	13.6	0.8	7.8
Cc1c(C(=O)N2CCC(N3CCSCC3)CC2)oc2c(F)cccc12	46.5*	-6.9	-3.1	5.9	-10.0	-3.6	12.1	-1.4	-11.7
CSC(=Nc1ccccc1)C(C#N)c1nc2ccccc2[nH]1 (centres undefined)	57.3*	8.5	-5.3	35.9	10.9	-2.9	46.7	-1.7	-10.8
O=C(CSc1n[nH]c(=O)[nH]c1=O)Nc1ccc(C(=O)O)cc1	48.9*	-3.4	0.9	11.6	12.3	-3.4	15.2	-0.2	-9.9
CN(C(=O)c1cccc(NC(=O)Cc2ccc(NC(=O)C3CCN(S(=O)(=O)c4cccc([N+](=O)[O-])c4)CC3)cc2)c1)C1CCC1	76.5*	-4.6	7.0	9.1	·	·	14.3	-2.0	-3.7
Cc1cc(S(=O)(=O)N(Cc2ccc(C(C)(C)C)cc2)Cc2cccs2)ccc1-n1cnnn1	48.4*	8.0	-8.8	6.5	1.6	-3.8	22.0	1.5	4.5
Clc1ccc(Nc2ccc(NCc3ccccc3)nn2)cc1	63.1*	-4.3	12.5	-0.1	-1.9	-0.7	45.1	-0.8	-8.5
